Drawing on ChEMBL document CHEMBL1147366, “Cytotoxic and antimalarial alkaloids from the tubers of Stephania pierrei” (J Nat Prod, 1993), this text covers CC50, EC50 and selectivity ratio for 4 molecules.

Converted amounts (≈) assume the structure as drawn.

The nature of series [1]: Cytotoxicity against human KB cells after 3 days by SRB assay. It counts as cell-based. The note with it: read-out: ED50.
Series [2] is described as follows: Cytotoxicity against human U373 cells after 3 days by SRB assay. It counts as functional, U-373MG ATCC. The note with it: U373 MG, 72 h, read-out: ED50 (the source's name). A general note: Sulforhodamine B stains cellular protein and so reports cell mass.
Series [3] deals with Plasmodium falciparum. The experiment in a line: Antimalarial activity after 24 hrs against chloroquine-resistant Plasmodium falciparum W2 infected type A+ human erythrocytes by [3H]hypoxanthine uptake. It counts as functional. The note with it: read-out: ED50 (the source's name).
Series [4] in a line: Cytotoxicity against human Col1 cells after 3 days by SRB assay. It counts as functional. The conditions noted are these: Col1, 72 h, read-out: ED50 (the source's name).
A short description of series [5]: Cytotoxicity against vinblastine-resistant human KBV1 cells after 3 days by SRB assay. It counts as functional. The note with it: KB-V1, 72 h, read-out: ED50 (the source's name).
The test system of series [6] is HT-1080. In words: Cytotoxicity against human HT1080 cells after 3 days by SRB assay. It counts as functional. The note with it: HT-1080, 72 h, read-out: ED50 (the source's name).
Series [7] can be described thus: Cytotoxicity against human BCA1 cells after 3 days by SRB assay. It counts as functional. The note with it: BCA1, 72 h, read-out: ED50 (the source's name).
Series [8] is described as follows: Cytotoxicity against human LUC1 cells after 3 days by SRB assay. It counts as functional. The conditions noted are these: LUC1, 72 h, read-out: ED50 (the source's name).
Series [9] is described as follows: Selectivity index, ED50 for human KB cells to ED50 for chloroquine-sensitive Plasmodium falciparum D6. It counts as toxicity, cell-based. The conditions noted are these: read-out: Ratio ED50. In short, it runs like this:
(§1)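 Selectivity index is the ED50 in KB cells divided by the ED50 against the P. falciparum strain (D-6, chloroquine-sensitive; W-2, chloroquine-resistant). Parasite ED50s are expressed in ng/ml and KB ED50s in µg/ml.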

Series [10] has as its system LNCaP. In words: Cytotoxicity against human LNCAP cells after 3 days by SRB assay. It counts as functional. The note with it: 72 h, read-out: ED50 (the source's name).
Series [11] deals with ZR-75-1. The experiment in a line: Cytotoxicity against human ZR-75-1 cells after 3 days by SRB assay. It counts as functional. The conditions noted are these: ZR-75-1, 72 h, read-out: ED50 (the source's name).
Series [12] can be described thus: Selectivity index, ED50 for human KB cells to ED50 for chloroquine-resistant Plasmodium falciparum W2. It counts as toxicity, cell-based. The note with it: read-out: Ratio ED50. In short, it runs like this:
as §1

The test system of series [13] is A-431. In words: Cytotoxicity against human A431 cells after 3 days by SRB assay. It counts as functional. The note with it: A-431, 72 h, read-out: ED50 (the source's name).
The test system of series [14] is SK-MEL-2. The experiment in a line: Cytotoxicity against human SK-MEL-2 cells after 3 days by SRB assay. It counts as functional. The note with it: SK-MEL-2, 72 h, read-out: ED50 (the source's name).
Series [15] deals with Plasmodium falciparum. In words: Antimalarial activity after 24 hrs against chloroquine-sensitive Plasmodium falciparum D6 infected type A+ human erythrocytes by [3H]hypoxanthine uptake. It counts as functional. The note with it: read-out: ED50 (the source's name).
The test system of series [16] is P388. The experiment in a line: Cytotoxicity against mouse P388 cells after 3 days by SRB assay. It counts as functional. The note with it: P388, 72 h, read-out: ED50 (the source's name).

Consider `COc1ccc2c(c1)C[C@@H]1c3c(cc4c(c3-2)OCO4)CCN1C`, for which, in series [1], the CC50 at 72 h was 2.5 µg/mL (≈ 8.08 µM). Besides, the EC50 in [2] worked out at 1.3 µg/mL (≈ 4.2 µM); in series [3], 1.61 µg/mL (≈ 5.2 µM); in series [4], 3.2 µg/mL (≈ 10.3 µM); in [5] it was 1.2 µg/mL (≈ 3.88 µM); in series [6], 1.8 µg/mL (≈ 5.82 µM); in series [7], 2.9 µg/mL (≈ 9.37 µM). Also, the EC50 was 12.2 µg/mL (≈ 39.4 µM) in [8]; 2.9 µg/mL (≈ 9.37 µM) in series [10]; 2.6 µg/mL (≈ 8.4 µM) in series [11]; 1.3 µg/mL (≈ 4.2 µM) in series [13]; greater than 20 µg/mL in [14]; 2.56 µg/mL (≈ 8.28 µM) in [15]. In series [16], the EC50 is greater than 5 µg/mL. Also, the selectivity ratio in [9] was greater than 1; in series [12], 1.

Turning to `COc1cc2c(cc1OC)-c1c3c(cc4c1[C@@H](C2)N(C)CC4)OCO3`, the CC50 at 72 h in [1] was found to be 1.6 µg/mL (≈ 4.71 µM). In addition, the EC50 in series [2] is 1.5 µg/mL (≈ 4.42 µM); in series [3], 2.55 µg/mL (≈ 7.51 µM); in series [4] it was 2.1 µg/mL (≈ 6.19 µM); in series [5], 0.9 µg/mL (≈ 2.65 µM); in series [6], 1.7 µg/mL (≈ 5.01 µM); in series [7], 2.2 µg/mL (≈ 6.48 µM). Also, the EC50 in [8] was 6.1 µg/mL (≈ 18 µM); in series [10], 1.9 µg/mL (≈ 5.6 µM); in [11], 2.8 µg/mL (≈ 8.25 µM); in series [13], 1.7 µg/mL (≈ 5.01 µM); in [14] it was 3.8 µg/mL (≈ 11.2 µM); in series [15] it was 1.26 µg/mL (≈ 3.71 µM). The EC50 in series [16] is 0.6 µg/mL (≈ 1.77 µM). Moreover, the selectivity ratio in [9] worked out at 4; in series [12] it was 2.

On to `CN1CCc2cc3c(c4c2[C@H]1Cc1cc(O)ccc1-4)OCO3`, for which the CC50 at 72 h in series [1] was found to be 4.1 µg/mL (≈ 13.9 µM). The EC50 was 4.9 µg/mL (≈ 16.6 µM) in series [2]; 1.78 µg/mL (≈ 6.03 µM) in series [3]; 11.9 µg/mL (≈ 40.3 µM) in series [4]; 1.2 µg/mL (≈ 4.06 µM) in series [5]; 7.6 µg/mL (≈ 25.7 µM) in series [6]; 8.9 µg/mL (≈ 30.1 µM) in [7]. Further, the EC50 is 6.9 µg/mL (≈ 23.4 µM) in series [8]; 7.3 µg/mL (≈ 24.7 µM) in series [10]; 13.6 µg/mL (≈ 46 µM) in series [11]; 6.7 µg/mL (≈ 22.7 µM) in series [13]; greater than 20 µg/mL in [14]; 3.15 µg/mL (≈ 10.7 µM) in series [15]. Besides, the EC50 in series [16] is greater than 5 µg/mL. Moreover, the results for the selectivity ratio in [9] and in [12] were 2 and 4, respectively.

With `COc1cc2c(cc1O)-c1c3c(cc4c1[C@@H](C2)N(C)CC4)OCO3`, the CC50 at 72 h in series [1] was determined as 1.8 µg/mL (≈ 5.53 µM). Further, the EC50 came out at 1.7 µg/mL (≈ 5.22 µM) in series [2]; 2.88 µg/mL (≈ 8.85 µM) in series [3]; 4.1 µg/mL (≈ 12.6 µM) in series [4]; 1.2 µg/mL (≈ 3.69 µM) in [5]; 2.9 µg/mL (≈ 8.91 µM) in series [6]; 2.5 µg/mL (≈ 7.68 µM) in series [7]. The EC50 turned out to be 3.1 µg/mL (≈ 9.53 µM) in series [8]; 1.9 µg/mL (≈ 5.84 µM) in series [10]; 2.1 µg/mL (≈ 6.45 µM) in [11]; 12.6 µg/mL (≈ 38.7 µM) in series [13]; 18.8 µg/mL (≈ 57.8 µM) in [14]; 2.01 µg/mL (≈ 6.18 µM) in [15]. For the same molecule, the EC50 in [16] is 0.4 µg/mL (≈ 1.23 µM). In addition, the selectivity ratio in series [9] and in [12] was 1 in each case.
